# Compound activity: PubChem, several laboratories
# TLR4-MyD88 BLA = TLR4-MyD88 interaction inhibition in cells; O00206+Q99836; hit rate 0.18% among 200,000; HeLa CL3-4 TLR4/MyD88 BLA complementation, FRET ratio; inhibition, % at 8.4 µM; AID 861; in the data active = inhibition above about 25%;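 note: 0% = vehicle and 100% = reference inhibitor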
# NOD2-RIPK2 inh = inhibitors of human NOD2-RIPK2 interaction | O43353 | CHO BLA complementation NOD2-RIPK2, CCF4 ratio | inhibition, % at 4.98 µM | hit rate 0.38% among 360,000; in the data active = inhibition above about 21%;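 note: 0% = vehicle only and 100% = reference blocker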
# Target sequence (O43353 whole entry, looked up): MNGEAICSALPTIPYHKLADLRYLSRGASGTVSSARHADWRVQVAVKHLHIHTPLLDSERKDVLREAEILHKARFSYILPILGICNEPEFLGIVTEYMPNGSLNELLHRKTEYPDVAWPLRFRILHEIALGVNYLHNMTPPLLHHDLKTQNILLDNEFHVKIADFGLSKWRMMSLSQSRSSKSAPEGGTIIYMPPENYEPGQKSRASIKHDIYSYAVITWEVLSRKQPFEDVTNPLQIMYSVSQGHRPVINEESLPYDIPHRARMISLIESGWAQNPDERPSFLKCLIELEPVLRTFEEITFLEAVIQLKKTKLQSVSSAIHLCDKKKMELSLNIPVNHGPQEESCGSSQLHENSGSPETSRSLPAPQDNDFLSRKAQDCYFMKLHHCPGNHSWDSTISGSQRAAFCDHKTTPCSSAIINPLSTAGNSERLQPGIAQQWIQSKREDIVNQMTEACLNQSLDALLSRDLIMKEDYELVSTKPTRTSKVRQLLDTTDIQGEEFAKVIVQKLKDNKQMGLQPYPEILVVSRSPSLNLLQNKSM
# TLR9-MyD88 inh = blocks human TLR9 binding to MyD88 | inhibition, % at 4.98 µM | CHO BLA complementation TLR9-MyD88, CCF4 FRET ratio | hit rate 0.21% among 340,000 | AID 504734;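 active = inhibition above the mean over all tested compounds plus 3 SD, cut at about 21% in these data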;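 note: 0% = DMSO only wells and 100% = clavulanate BLA inhibitor control wells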
# UPR XBP1 act = activators of adaptive arm of unfolded protein response (XBP1) | hit rate 0.33% among 330,000 | activation, % at 20 µM | CHO-XBP1 luciferase reporter, IRE1-XBP1 UPR activation, luminescence; percent of tunicamycin response, DMSO as zero | AID 463104;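 active = versus positive control, 20 µM dose yields 30% or more activation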;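 note: 100% = tunicamycin at 10 µg/mL and 0% = DMSO only wells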
#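 Material – CHO cell line with stable XBP1 luciferase reporter · Buffer or medium – F12 plus 10% FBS · Compound – single point, 20 µM final compound, 1% DMSO · Schedule – 16-18 h cell attachment at 37 °C, then 6 h compound exposure · Signal – Steady-Glo luminescence read · Benchmarks – high control tunicamycin 10 µg/mL final, low control DMSO vehicle only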
# CHOP UPR activ = apoptotic UPR (CHOP) activation; CHO-CHOP luciferase reporter, luminescence; percent of tunicamycin response over DMSO baseline; activation, % at 10 µM; hit rate 0.34% among 330,000; AID 449763;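 active = at 10 µM dose, activation of 40% or more, normalized to positive control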;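 note: 100% = tunicamycin at 10 µg/mL and 0% = DMSO alone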
#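 Assay system: CHO-CHOP cells, stable luciferase reporter of PERK-eIF2a-CHOP signalling / Buffer or medium: F12 plus 10% serum / Compound dosing: one dose, 10 µM in 0.5% DMSO / Times: 6 h compound treatment, 37 °C / Technique: luciferase luminescence / Read-out: % reporter activation, DMSO baseline versus tunicamycin full activation / Benchmarks: tunicamycin and DMSO controls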
# CHOP inh = CHOP inhibition in unfolded protein response | CHO-K1 CHOP-promoter luciferase, tunicamycin-induced, 15-18 h | inhibition, % at 10 µM | hit rate 3.8% among 220,000;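 active = compounds that reduced the stress-induced luciferase reporter signal by more than about 70% of percent inhibition, limit read from the data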;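 note: 0% = tunicamycin plus vehicle and 100% = wells without tunicamycin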
# UPR CHOP confirm = apoptotic UPR (CHOP) activation, confirmed | AID 463112 | activation, % at 10 µM | hit rate 64% among 1,000 | shares compounds with CHOP UPR activ | CHO-CHOP cells, CHOP-luciferase reporter luminescence; percent of tunicamycin response, DMSO as zero; in the data active = activation above about 33%;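 note: 0% = DMSO wells and 100% = tunicamycin 10 µg/mL wells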
# Active calls of the source: *; / = not tested or not shown. Only a selection was taken, and hits are over-represented in it overall.
SMILES,TLR4-MyD88 BLA,NOD2-RIPK2 inh,TLR9-MyD88 inh,UPR XBP1 act,CHOP UPR activ,CHOP inh,UPR CHOP confirm
COc1ccc(CCNC(=O)c2coc(=O)c(Br)c2)cc1,/,/,/,-1.2,116.0*,/,56.3*
Cc1nc(NCc2ccco2)c2c(C)c(C)sc2n1,-5.3,-10.2,-3.8,-2.1,40.6*,-38.2,14.5
O=C1C=C(N2CCOCC2)c2ccccc2C1=O,/,-1.6,-1.8,-8.4,41.4*,/,2.6
Cc1cnnn1-c1ccc(C(=O)CCl)cc1,-11.3,-3.0,-1.5,-7.2,131.8*,91.6*,-9.3
CC(C)Cc1cc(C(=O)Nc2sc3c(c2C#N)CCC3)no1,9.3,-9.6,-1.5,0.7,-1.1,10.3,/
O=C(Nc1ccc(S(=O)(=O)N2CCOCC2)cc1)c1ccc([N+](=O)[O-])s1,/,-8.1,0.2,3.7,67.9*,/,4.4
CN1CCN(C(=S)NC(=O)/C=C/c2cccc3ccccc23)CC1,-20.1,-12.2,-8.6,-3.2,-0.7,20.0,/
COc1ccccc1-c1nnc(NC(=O)c2ccc(S(=O)(=O)N(C)CC3CCCO3)cc2)o1 (configuration not stated),/,0.4,3.8,-5.1,0.2,/,/
CCOC(=O)N1CCN(Cc2cc(Cl)c3cccnc3c2O)CC1,2.2,/,/,18.5,105.2*,82.7*,116.1*
CCOc1cccc(-c2nnc3sc(C4CCCCC4)nn23)c1,-5.0,9.1,1.6,3.9,0.2,55.9,/
Oc1[nH]c2ccccc2c1N=NC(=S)N1CCOCC1,/,5.0,7.2,18.1,253.7*,4.0,229.4*
COc1ccc(-n2cnc(N)c2C(=O)c2cccc([N+](=O)[O-])c2)cc1,-10.1,-12.1,-4.8,1.8,-1.5,18.0,/
Cn1nnnc1Sc1ncnc2scc(-c3cc4ccccc4o3)c12,/,13.5,13.7,-7.5,86.2*,/,117.8*
CCOC(=O)c1c(NC(=S)N2CCN(C)CC2)sc2c1CCN(C(=O)OCC)C2,/,8.2,-4.6,2.1,7.2,-3.5,/
CCOC(=O)c1cc(-c2ccc(/C=C3/C(=O)N(c4ccc(C(=O)O)cc4)N=C3C)o2)ccc1Cl,/,0.0,3.5,6.1,87.0*,/,135.5*
Oc1[nH]c2ccc(Br)cc2c1N=NC(=S)N1CCOCC1,/,9.3,11.8,7.6,168.2*,-50.7,101.9*
CC(=O)Nc1ccc2nc(NC(=O)c3ccc([N+](=O)[O-])o3)sc2c1,/,-11.3,-7.1,0.9,61.3*,/,24.9
Cc1ccc(NC(=O)c2cnc(SCC(=O)NCC3CCCO3)n(C)c2=O)cc1C (configuration not stated),/,-6.2,-6.6,-4.1,50.9*,/,23.5
O=C(N/N=C(\c1ccccc1)c1ccccn1)c1cccc([N+](=O)[O-])c1,19.2,-1.2,7.7,1.6,136.0*,47.8,319.0*
Oc1ccc(/C=N/Nc2cc(N3CCCC3)nc(N3CCCC3)n2)cc1O,-9.5,-4.4,3.1,17.5,125.9*,12.0,123.8*
Cc1c(CC(=O)O)c(=O)oc2c(C)c(OCc3ccccc3Br)ccc12,/,-0.5,-8.0,3.7,1.4,/,/
COc1cc2c(cc1OC)CN(c1nc(CN3CCCCC3)nc3sc4c(c13)CCCC4)CC2,3.0,-6.7,-3.4,1.7,0.4,29.7,/
CC(=O)Nc1ccc2nc(NC(=O)c3ccco3)sc2c1,/,-1.9,-2.5,-3.7,3.1,/,/
O=C(Nc1ccc(S(=O)(=O)N2CCOCC2)cc1)c1ccc([N+](=O)[O-])o1,/,20.4,10.1,-0.5,139.0*,-89.2,97.8*
Cc1cc(C)nc(-n2nc(C)cc2Nc2ccccc2)n1,-2.7,-5.0,-0.1,16.7,58.8*,-37.4,5.0
SMILES,TLR4-MyD88 BLA,NOD2-RIPK2 inh,TLR9-MyD88 inh,UPR XBP1 act,CHOP UPR activ,CHOP inh,UPR CHOP confirm
CC1(C(=O)Nc2ccc3c(c2)OCCO3)CN(S(C)(=O)=O)CC(=O)N1CCc1ccccc1 (configuration not stated),/,3.5,/,/,/,/,/
COC(=O)c1ccc(NC(C(=O)OC)C(C)C)c([N+](=O)[O-])c1 (configuration not stated),-6.6,-3.6,1.1,0.9,1.6,31.8,/
O=C(/C=C/c1c(F)cccc1Cl)c1ccc(O)cc1,/,-4.6,1.6,-3.2,59.8*,-78.8,1.7
COc1ccc(Oc2nccc(-c3ccc(Cl)cc3)n2)cc1,-10.4,-15.9,-9.3,8.7,0.4,60.8,/
CCOC(=O)c1c(NC(=O)CSc2nnnn2-c2ccc(OC)cc2)sc(C)c1C,-0.7,-8.8,-5.7,0.7,56.7*,39.5,1.1
O=C(Cc1cnc2ncnn2c1)N1CCc2c([nH]c3ccccc23)C1c1ccccn1 (configuration not stated),6.4,0.0,0.7,-0.3,-1.5,-27.6,/
O=C(Nc1cccc(Cl)c1Cl)c1csc([C@H]2C[C@H](O)[C@@H](CO)O2)n1,/,-14.4,/,/,/,/,/
COc1ccc2nc(N3C(=O)C(O)=C(C(=O)c4ccco4)C3c3ccc(C)o3)sc2c1 (configuration not stated),/,-17.1,2.6,-0.3,2.7,/,/
O=c1[nH][nH]c2c1[C@H](c1ccc(F)cc1)O[C@H](CCc1ccccc1)C2,/,-1.4,/,/,/,/,/
CNC[C@@H](Cc1ccccc1)NC[C@@H](CC1CCCCC1)NCCCc1ccccc1,/,-4.3,-4.7,1.9,73.5*,/,34.0*
COc1ccc([N+](=O)[O-])c(O)c1C(C)=O,/,-1.9,-16.1,/,/,/,/
CCOC(=O)N1CCN(C(=O)c2ccc(CS(=O)c3cccc(C)c3)o2)CC1 (configuration not stated),/,2.8,1.1,/,/,/,/
COC(=O)c1c(NC(=O)C(Cl)Cl)sc2c1C(C(=O)OC)CC2 (configuration not stated),/,-1.3,-0.1,18.5,44.7*,79.7*,29.5
O=C(CCN1C(=O)/C(=C/c2cccs2)SC1=S)N1CCCCC1,/,-7.7,-8.1,-2.9,40.2*,/,23.2
Cc1cc(NC(=O)CSCC(=O)OCC(=O)c2ccc(Br)cc2)no1,/,1.7,-4.1,/,/,/,/
O=C(c1ccc(Cl)cc1)C(CN1CCCC1)c1ccccc1 (configuration not stated),/,18.0,2.1,-0.2,150.9*,/,169.7*
COc1ccc(C(=O)C(CN2CCCC2)c2ccccc2)cc1 (configuration not stated),-10.9,8.6,1.4,1.4,65.6*,-53.9,38.5*
CCc1ccc(N2C(=O)C(Cl)=C(Nc3ccc(C(=O)N4CCCC4)cc3)C2=O)cc1,/,17.7,16.1,-5.8,104.3*,/,0.1
CCOc1ccccc1Nc1nc(-c2sc(NC(=O)c3ccccc3)nc2C)cs1,-6.4,/,/,0.1,-1.0,32.1,/
